Measurements as given in ChEMBL document CHEMBL1131637, “Novel and selective 5-HT2C/2B receptor antagonists as potential anxiolytic agents: synthesis, quantitative structure-activity relationships, and molecular modeling of substituted 1-(3-pyridylcarbamoyl)indolines” (J Med Chem, 1998).

Experiments:
[1] = target: 5-hydroxytryptamine receptor 2A (Homo sapiens, UniProt P28223); assay: Binding affinity towards human 5-hydroxytryptamine 2A receptor expressed in HEK 293 cells using [3H]ketanserin as radioligand; format: cell-based, HEK293
Chain of 5-hydroxytryptamine receptor 2A (P28223 whole entry): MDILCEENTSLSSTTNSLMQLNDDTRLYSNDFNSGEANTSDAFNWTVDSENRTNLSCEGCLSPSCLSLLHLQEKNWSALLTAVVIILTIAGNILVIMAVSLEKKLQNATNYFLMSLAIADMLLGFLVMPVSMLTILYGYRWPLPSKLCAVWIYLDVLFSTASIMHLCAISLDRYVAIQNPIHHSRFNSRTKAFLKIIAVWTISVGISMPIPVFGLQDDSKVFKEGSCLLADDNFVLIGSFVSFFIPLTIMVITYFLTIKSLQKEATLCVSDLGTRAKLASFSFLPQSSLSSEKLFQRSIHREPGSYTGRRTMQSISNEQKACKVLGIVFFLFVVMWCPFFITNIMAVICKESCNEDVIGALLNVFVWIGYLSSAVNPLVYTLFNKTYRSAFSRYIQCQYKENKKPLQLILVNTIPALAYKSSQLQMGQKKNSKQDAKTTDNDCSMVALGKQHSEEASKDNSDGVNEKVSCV
In short: (§1)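 Radioligand binding on human cloned receptors stably expressed in HEK 293 cells; 5-HT2A labelled with [3H]ketanserin, 5-HT2B with [3H]-5-HT. Values are means of at least two determinations, each within 0.2 log unit of the mean.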

[2] = target: T1, 5-hydroxytryptamine receptor 2C (Homo sapiens, UniProt P28335); assay: Binding affinity towards cloned human 5-hydroxytryptamine 2C receptor expressed in HEK 293 cells using [3H]mesulergine as radioligand; format: cell-based, HEK293
T1 sequence (P28335 whole entry): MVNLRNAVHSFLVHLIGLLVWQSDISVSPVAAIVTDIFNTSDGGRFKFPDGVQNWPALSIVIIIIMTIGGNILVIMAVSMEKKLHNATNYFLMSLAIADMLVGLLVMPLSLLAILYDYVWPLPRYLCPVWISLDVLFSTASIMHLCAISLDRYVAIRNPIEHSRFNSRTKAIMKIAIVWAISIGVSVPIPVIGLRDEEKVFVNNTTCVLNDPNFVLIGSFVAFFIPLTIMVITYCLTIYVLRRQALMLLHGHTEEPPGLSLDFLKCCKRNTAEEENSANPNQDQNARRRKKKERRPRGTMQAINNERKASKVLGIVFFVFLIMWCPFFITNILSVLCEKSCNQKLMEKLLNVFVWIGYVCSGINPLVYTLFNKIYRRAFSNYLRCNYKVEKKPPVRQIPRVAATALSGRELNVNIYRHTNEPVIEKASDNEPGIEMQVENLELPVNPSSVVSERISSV

Rattus norvegicus [3] = species on record: Rattus norvegicus; assay: The dose required to reverse […]- induced hypolocomotion in rat by 50 %; format: functional; conditions: ip, 0.5 h, read-out: ID50 (the source's name)
[4] = target: 5-hydroxytryptamine receptor 2B (Homo sapiens, UniProt P41595); assay: Binding affinity towards cloned human 5-hydroxytryptamine 2B receptor expressed in HEK 293 cells using [3H]5-HT as radioligand; format: cell-based, HEK293; in short: as §1
Chain of 5-hydroxytryptamine receptor 2B (P41595 whole entry): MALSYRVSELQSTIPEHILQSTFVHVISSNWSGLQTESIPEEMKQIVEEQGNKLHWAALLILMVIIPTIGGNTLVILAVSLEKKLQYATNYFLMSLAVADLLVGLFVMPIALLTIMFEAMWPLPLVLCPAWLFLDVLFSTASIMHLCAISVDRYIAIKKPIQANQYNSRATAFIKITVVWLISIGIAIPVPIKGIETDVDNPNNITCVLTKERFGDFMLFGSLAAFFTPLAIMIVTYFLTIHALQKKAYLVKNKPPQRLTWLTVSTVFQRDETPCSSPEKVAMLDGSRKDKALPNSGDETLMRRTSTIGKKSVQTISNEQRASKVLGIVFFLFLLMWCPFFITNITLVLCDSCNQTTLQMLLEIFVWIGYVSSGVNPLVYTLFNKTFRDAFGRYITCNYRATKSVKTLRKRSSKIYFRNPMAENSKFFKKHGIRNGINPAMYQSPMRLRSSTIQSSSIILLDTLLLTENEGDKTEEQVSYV

Rattus norvegicus [5] = assay: Percentage change punished lever presses from mean score on 6-8 ratsP<0.001) at 2 mg/kg po1h pretest; format: functional
Rattus norvegicus [6] = assay: Percentage change unpunished lever presses from mean score on 6-8 rats at 5 mg/kg po1h pretest; format: functional
Rattus norvegicus [7] = assay: Percentage change unpunished lever presses from mean score on 6-8 rats at 0.5 mg/kg po1h pretest; format: functional
Rattus norvegicus [8] = assay: Percentage change punished lever presses from mean score on 6-8 ratsP<0.001) at 20 mg/kg po1h pretest; format: functional
Rattus norvegicus [9] = assay: Percentage change unpunished lever presses from mean score on 6-8 rats at 10 mg/kg po1h pretest; format: functional
Rattus norvegicus [10] = assay: Percentage change punished lever presses from mean score on 6-8 rats(P<0.001) at 1 mg/kg po1h pretest; format: functional
Rattus norvegicus [11] = assay: Percentage change unpunished lever presses from mean score on 6-8 rats(P<0.01) at 20 mg/kg po1h pretest; format: functional
Rattus norvegicus [12] = assay: Percentage change punished lever presses from mean score on 6-8 rats at 0.5 mg/kg po1h pretest; format: functional
Rattus norvegicus [13] = assay: Percentage change punished lever presses from mean score on 6-8 ratsP<0.001) at 5 mg/kg po1h pretest; format: functional
Rattus norvegicus [14] = assay: Percentage change punished lever presses from mean score on 6-8 ratsP<0.001) at 10 mg/kg po1h pretest; format: functional
Rattus norvegicus [15] = assay: Percentage change unpunished lever presses from mean score on 6-8 rats(P<0.05) at 2 mg/kg po1h pretest; format: functional
Rattus norvegicus [16] = assay: Percentage change unpunished lever presses from mean score on 6-8 rats at 1 mg/kg po1h pretest; format: functional
Rattus norvegicus [17] = assay: Percentage change punished lever presses from mean score on 6-8 rats(P<0.001) at 5 mg/kg po1h pretest; format: functional
Rattus norvegicus [18] = assay: Percentage change punished lever presses from mean score on 6-8 rats at 0.2 mg/kg po1h pretest; format: functional
Rattus norvegicus [19] = assay: Percentage change unpunished lever presses from mean score on 6-8 rats at 0.2 mg/kg po1h pretest; format: functional
Rattus norvegicus [20] = assay: Percentage change punished lever presses from mean score on 6-8 rats(P<0.001) at 2 mg/kg po1h pretest; format: functional
Rattus norvegicus [21] = assay: Percentage change punished lever presses from mean score on 6-8 rats(P<0.001) at 0.5 mg/kg po1h pretest; format: functional
Rattus norvegicus [22] = assay: Percentage change unpunished lever presses from mean score on 6-8 rats at 2 mg/kg po1h pretest; format: functional
Rattus norvegicus [23] = assay: Percentage change unpunished lever presses from mean score on 6-8 rats at 20 mg/kg po1h pretest; format: functional
Rattus norvegicus [24] = assay: Percentage change unpunished lever presses from mean score on 6-8 ratsP<0.05)at 2 mg/kg po1h pretest; format: functional
Rattus norvegicus [25] = assay: Percentage change punished lever presses from mean score on 6-8 rats(P<0.001) at 20 mg/kg po1h pretest; format: functional
Rattus norvegicus [26] = assay: Percentage change punished lever presses from mean score on 6-8 rats(P<0.001) at 10 mg/kg po1h pretest; format: functional
Rattus norvegicus [27] = assay: Percentage change unpunished lever presses from mean score on 6-8 ratsP<0.01) at 1 mg/kg po1h pretest; format: functional
Rattus norvegicus [28] = assay: Percentage change punished lever presses from mean score on 6-8 rats(P<0.01) at 5 mg/kg po1h pretest; format: functional

| SMILES | Ki [1] [nM] | Ki [2] [nM] | also measured |
| --- | --- | --- | --- |
| O=C(Nc1cccnc1)N1CCc2cc(Br)cc([N+](=O)[O-])c21 | 3980 | 316 |  |
| Cc1ccc2c(c1I)CCN2C(=O)Nc1cccnc1 | 2510 | 25.1 |  |
| CC(C)(C)c1ccc2c(c1Cl)CCN2C(=O)Nc1cccnc1 | 631 | 39.8 |  |
| CCOc1cc2c(cc1Cl)N(C(=O)Nc1cccnc1)CC2 | 3980 | 25.1 | ED50 (Rattus norvegicus [3]): 3.4 mg/kg |
| CC(C)(C)c1cc2c(cc1Cl)N(C(=O)Nc1cccnc1)CC2 | 631 | 20 | Ki [4]: 158 nM |
| O=C(Nc1cccnc1)N1CCc2c(Cl)cccc21 | 3980 | 501 |  |
| Cc1cc2c(cc1I)N(C(=O)Nc1cccnc1)CC2 | 63.1 | 3.16 |  |
| O=C(Nc1cccnc1)N1CCc2cc(Cl)ccc21 | 2510 | 79.4 |  |
| Cc1cc2c(cc1Cl)CCN2C(=O)Nc1cccnc1 | 398 | 10 |  |
| CSc1cc2c(cc1Br)N(C(=O)Nc1cccnc1)CC2 | 501 | 2 | Change (Rattus norvegicus [5]): 29%; Change (Rattus norvegicus [6]): 4%; Change (Rattus norvegicus [7]): 0%; Change (Rattus norvegicus [8]): 53%; Change (Rattus norvegicus [9]): 3%; Change (Rattus norvegicus [10]): 24%; Change (Rattus norvegicus [11]): 6%; Change (Rattus norvegicus [12]): 0%; Change (Rattus norvegicus [13]): 28%; ED50 (Rattus norvegicus [3]): 3 mg/kg; Change (Rattus norvegicus [14]): 38%; Change (Rattus norvegicus [15]): 5%; Change (Rattus norvegicus [16]): 2% |
| CSc1c(Cl)cc2c(c1Cl)CCN2C(=O)Nc1cccnc1 | 63.1 | 2.51 |  |
| CCc1cc2c(cc1Cl)N(C(=O)Nc1cccnc1)CC2 | 398 | 5.01 |  |
| O=C(Nc1cccnc1)N1CCc2cc(C(F)(F)F)ccc21 | 1260 | 31.6 |  |
| O=C(Nc1cccnc1)N1CCc2ccc(C(F)(F)F)cc21 | 501 | 50.1 |  |
| COC(=O)c1cc2c(cc1Cl)N(C(=O)Nc1cccnc1)CC2 | 6310 | 31.6 | ED50 (Rattus norvegicus [3]): 16 mg/kg |
| O=C(Nc1cccnc1)N1CCc2ccc(Cl)c(Cl)c21 | 5010 | 794 |  |
| CCOc1cc2c(cc1C(F)(F)F)N(C(=O)Nc1cccnc1)CC2 | 1580 | 6.31 | Change (Rattus norvegicus [17]): 31%; Change (Rattus norvegicus [18]): 5%; Change (Rattus norvegicus [19]): 3%; Change (Rattus norvegicus [6]): 0%; Change (Rattus norvegicus [20]): 24%; Change (Rattus norvegicus [7]): 3%; Change (Rattus norvegicus [10]): 33%; Change (Rattus norvegicus [21]): 31%; ED50 (Rattus norvegicus [3]): 1 mg/kg; Change (Rattus norvegicus [22]): 1%; Change (Rattus norvegicus [16]): 4% |
| O=C(Nc1cccnc1)N1CCc2cc([N+](=O)[O-])ccc21 | > 6310 | 316 |  |
| CCCSc1cc2c(cc1C(F)(F)F)N(C(=O)Nc1cccnc1)CC2 | > 6310 | 6.31 | Ki [4]: 15.8 nM |
| O=C(Nc1cccnc1)N1CCc2cc(I)c(Cl)cc21 | 100 | 3.16 |  |
| COc1cc2c(cc1C(F)(F)C(F)(F)F)N(C(=O)Nc1cccnc1)CC2 | 3980 | 12.6 |  |
| CC(C)Oc1cc2c(cc1C(F)(F)F)N(C(=O)Nc1cccnc1)CC2 | 1580 | 3.16 | Ki [4]: 3.98 nM; ED50 (Rattus norvegicus [3]): 1.4 mg/kg |
| CSc1cc2c(cc1C(F)(F)F)N(C(=O)Nc1cccnc1)CC2 |  |  | Change (Rattus norvegicus [23]): 0%; Change (Rattus norvegicus [24]): 4%; Change (Rattus norvegicus [6]): 2%; Change (Rattus norvegicus [20]): 36%; Change (Rattus norvegicus [7]): 3%; Change (Rattus norvegicus [25]): 76%; Change (Rattus norvegicus [9]): -2%; Change (Rattus norvegicus [10]): 30%; Change (Rattus norvegicus [12]): 6%; ED50 (Rattus norvegicus [3]): 1.2 mg/kg; Change (Rattus norvegicus [26]): 46%; Change (Rattus norvegicus [27]): 10%; Change (Rattus norvegicus [28]): 38% |
| O=C(Nc1cccnc1)N1CCc2ccc(Cl)cc21 | 794 | 50.1 |  |
| CC(C)c1cc2c(cc1C(F)(F)F)N(C(=O)Nc1cccnc1)CC2 | > 6310 | 25.1 |  |
| CCSc1cc2c(cc1C(F)(F)F)N(C(=O)Nc1cccnc1)CC2 | 3160 | 3.16 | Ki [4]: 10 nM; ED50 (Rattus norvegicus [3]): 4.4 mg/kg |
